ChEMBL document CHEMBL4689842, “EUbOPEN Chemogenomics Library wave 1” (2021)

Tested on: Fibroblast
Experiment: Multiplex assay against human fibroblast
Format: toxicity, cell-based
In short: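 Four dyes were applied at seeding to live cells: Hoechst33342, BioTracker Green Microtubule Cytoskeleton Dye, MitoTracker Red and Annexin V Alexa Fluor 680. Imaging after compound addition used a CQ1 microscope at 37°C and 5% CO2. CellPathfinder machine-learning gating then sorted cells into Hoechst high-intensity objects or normal cells, normal cells into healthy, pyknosed or fragmented nuclei, and pyknosed cells into mitotic or apoptotic, with tubulin, mitochondrial-mass and membrane-permeability phenotypes given as per cents of healthy-nucleus cells.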

[1] = 12 h, 1 µM, compound concentration 1 uM, replicate 1
[2] = 12 h, 1 µM, compound concentration 1 uM, replicate 2
[3] = 12 h, 10 µM, compound concentration 10 uM, replicate 1
[4] = 12 h, 10 µM, compound concentration 10 uM, replicate 2
[5] = 24 h, 1 µM, compound concentration 1 uM, replicate 1
[6] = 24 h, 1 µM, compound concentration 1 uM, replicate 2
[7] = 24 h, 10 µM, compound concentration 10 uM, replicate 1
[8] = 24 h, 10 µM, compound concentration 10 uM, replicate 2
[9] = 48 h, 1 µM, compound concentration 1 uM, replicate 1
[10] = 48 h, 1 µM, compound concentration 1 uM, replicate 2
[11] = 48 h, 10 µM, compound concentration 10 uM, replicate 1
[12] = 48 h, 10 µM, compound concentration 10 uM, replicate 2

COc1cc2ncn(-c3cc(OCc4ccccc4C(F)(F)F)c(C(N)=O)s3)c2cc1OC [GW843682X]
Population Apoptotic (%) [1]: 62% | Population Fragmented Nuclei (%) [1]: 29% | Population Healthy Nuclei (%) [1]: 40% | Population Hoechst High Intensity Objects (%) [1]: 14% | Population Membrane Permeable-Phenotype (%) [1]: 28% | Population Mitochondria Different-Phenotype (%) [1]: 2% | Population Mitotic Cells (%) [1]: 37% | Population Normal (%) [1]: 85% | Population Pyknosed Nuclei (%) [1]: 29% | Population Tubulin-Different-Phenotype (%) [1]: 54% | Total Cell Count [1]: 145 | Population Apoptotic (%) [2]: 50% | Population Fragmented Nuclei (%) [2]: 9% | Population Healthy Nuclei (%) [2]: 80% | Population Hoechst High Intensity Objects (%) [2]: 10% | Population Membrane Permeable-Phenotype (%) [2]: 12% | Population Mitochondria Different-Phenotype (%) [2]: 10% | Population Mitotic Cells (%) [2]: 50% | Population Normal (%) [2]: 89% | Population Pyknosed Nuclei (%) [2]: 9% | Population Tubulin-Different-Phenotype (%) [2]: 20% | Total Cell Count [2]: 83 | Population Apoptotic (%) [3]: 54% | Population Fragmented Nuclei (%) [3]: 18% | Population Healthy Nuclei (%) [3]: 40% | Population Hoechst High Intensity Objects (%) [3]: 17% | Population Membrane Permeable-Phenotype (%) [3]: 19% | Population Mitochondria Different-Phenotype (%) [3]: 29% | Population Mitotic Cells (%) [3]: 45% | Population Normal (%) [3]: 82% | Population Pyknosed Nuclei (%) [3]: 41% | Population Tubulin-Different-Phenotype (%) [3]: 88% | Total Cell Count [3]: 182 | Population Apoptotic (%) [4]: 50% | Population Fragmented Nuclei (%) [4]: 13% | Population Healthy Nuclei (%) [4]: 75% | Population Hoechst High Intensity Objects (%) [4]: 6% | Population Membrane Permeable-Phenotype (%) [4]: 25% | Population Mitochondria Different-Phenotype (%) [4]: 88% | Population Mitotic Cells (%) [4]: 50% | Population Normal (%) [4]: 93% | Population Pyknosed Nuclei (%) [4]: 11% | Population Tubulin-Different-Phenotype (%) [4]: 98% | Total Cell Count [4]: 68 | Population Apoptotic (%) [5]: 61% | Population Fragmented Nuclei (%) [5]: 27% | Population Healthy Nuclei (%) [5]: 45% | Population Hoechst High Intensity Objects (%) [5]: 16% | Population Membrane Permeable-Phenotype (%) [5]: 28% | Population Mitochondria Different-Phenotype (%) [5]: 7% | Population Mitotic Cells (%) [5]: 38% | Population Normal (%) [5]: 83% | Population Pyknosed Nuclei (%) [5]: 26% | Population Tubulin-Different-Phenotype (%) [5]: 66% | Total Cell Count [5]: 139 | Population Apoptotic (%) [6]: 55% | Population Fragmented Nuclei (%) [6]: 11% | Population Healthy Nuclei (%) [6]: 74% | Population Hoechst High Intensity Objects (%) [6]: 5% | Population Membrane Permeable-Phenotype (%) [6]: 10% | Population Mitochondria Different-Phenotype (%) [6]: 19% | Population Mitotic Cells (%) [6]: 44% | Population Normal (%) [6]: 94% | Population Pyknosed Nuclei (%) [6]: 14% | Population Tubulin-Different-Phenotype (%) [6]: 17% | Total Cell Count [6]: 85 | Population Apoptotic (%) [7]: 74% | Population Fragmented Nuclei (%) [7]: 14% | Population Healthy Nuclei (%) [7]: 41% | Population Hoechst High Intensity Objects (%) [7]: 21% | Population Membrane Permeable-Phenotype (%) [7]: 25% | Population Mitochondria Different-Phenotype (%) [7]: 32% | Population Mitotic Cells (%) [7]: 25% | Population Normal (%) [7]: 78% | Population Pyknosed Nuclei (%) [7]: 43% | Population Tubulin-Different-Phenotype (%) [7]: 94% | Total Cell Count [7]: 171 | Population Apoptotic (%) [8]: 50% | Population Fragmented Nuclei (%) [8]: 13% | Population Healthy Nuclei (%) [8]: 69% | Population Hoechst High Intensity Objects (%) [8]: 9% | Population Membrane Permeable-Phenotype (%) [8]: 41% | Population Mitochondria Different-Phenotype (%) [8]: 91% | Population Mitotic Cells (%) [8]: 50% | Population Normal (%) [8]: 90% | Population Pyknosed Nuclei (%) [8]: 17% | Population Tubulin-Different-Phenotype (%) [8]: 97% | Total Cell Count [8]: 67 | Population Apoptotic (%) [9]: 52% | Population Fragmented Nuclei (%) [9]: 39% | Population Healthy Nuclei (%) [9]: 38% | Population Hoechst High Intensity Objects (%) [9]: 18% | Population Membrane Permeable-Phenotype (%) [9]: 21% | Population Mitochondria Different-Phenotype (%) [9]: 7% | Population Mitotic Cells (%) [9]: 47% | Population Normal (%) [9]: 81% | Population Pyknosed Nuclei (%) [9]: 21% | Population Tubulin-Different-Phenotype (%) [9]: 65% | Total Cell Count [9]: 130 | Population Apoptotic (%) [10]: 75% | Population Fragmented Nuclei (%) [10]: 22% | Population Healthy Nuclei (%) [10]: 73% | Population Hoechst High Intensity Objects (%) [10]: 9% | Population Membrane Permeable-Phenotype (%) [10]: 13% | Population Mitochondria Different-Phenotype (%) [10]: 1% | Population Mitotic Cells (%) [10]: 25% | Population Normal (%) [10]: 90% | Population Pyknosed Nuclei (%) [10]: 3% | Population Tubulin-Different-Phenotype (%) [10]: 53% | Total Cell Count [10]: 120 | Population Apoptotic (%) [11]: 61% | Population Fragmented Nuclei (%) [11]: 27% | Population Healthy Nuclei (%) [11]: 45% | Population Hoechst High Intensity Objects (%) [11]: 19% | Population Membrane Permeable-Phenotype (%) [11]: 24% | Population Mitochondria Different-Phenotype (%) [11]: 13% | Population Mitotic Cells (%) [11]: 38% | Population Normal (%) [11]: 80% | Population Pyknosed Nuclei (%) [11]: 27% | Population Tubulin-Different-Phenotype (%) [11]: 95% | Total Cell Count [11]: 177 | Population Apoptotic (%) [12]: 50% | Population Fragmented Nuclei (%) [12]: 29% | Population Healthy Nuclei (%) [12]: 55% | Population Hoechst High Intensity Objects (%) [12]: 16% | Population Membrane Permeable-Phenotype (%) [12]: 6% | Population Mitochondria Different-Phenotype (%) [12]: 21% | Population Mitotic Cells (%) [12]: 50% | Population Normal (%) [12]: 83% | Population Pyknosed Nuclei (%) [12]: 14% | Population Tubulin-Different-Phenotype (%) [12]: 92% | Total Cell Count [12]: 162
